Data as given in ChEMBL document CHEMBL3112392, “Cytotoxicity and DNA binding property of triphenylethylene-coumarin hybrids with two amino side chains” (Bioorg Med Chem Lett, 2014).
Calls of active or inactive are those of the source. The calls are words filed in the database; no cut-off is given here.

Assays:
DNA [1] = assay: Binding affinity to calf thymus DNA assessed as change in melting temperature at 5 uM after 10 mins by thermal denaturation assay; type: nucleic-acid assay; details: Bos taurus
DNA [2] = assay: Binding affinity to calf thymus DNA assessed as melting temperature at 5 uM after 10 mins by thermal denaturation assay (reference value: 67 degC); type: nucleic-acid assay; details: Bos taurus
DNA [3] = assay: Binding affinity to calf thymus DNA assessed as intercalation at 20 uM after 10 mins measured at 350 to 500 nm wavelength by circular dichroism spectroscopic analysis; type: nucleic-acid assay; details: Bos taurus
How it was run: (§1)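 Circular dichroism: spectra of Ct-DNA (5.0 × 10^-5 M) recorded with or without compound (2.0 × 10^-5 M). Buffer was 10 mM phosphate pH 7.4 with 50 mM NaCl and 2% DMSO, at 25 °C.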

DNA [4] = assay: Binding affinity to calf thymus DNA assessed as decrease in intensity of negative band at 20 uM after 10 mins measured at 246 nm wavelength by circular dichroism spectroscopic analysis; type: nucleic-acid assay; details: Bos taurus; how it was run: as §1
DNA [5] = assay: Binding affinity to calf thymus DNA assessed as increase in intensity of positive band at 20 uM after 10 mins measured at 277 nm wavelength by circular dichroism spectroscopic analysis; type: nucleic-acid assay; details: Bos taurus; how it was run: as §1
[6] = Cytotoxicity against mouse skull osteoblasts at 100 uM after 48 hrs by MTT assay relative to control; type: cell-based; details: osteoblast
How it was run: (§2)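 Primary osteoblasts were isolated from newborn mouse skull and exposed to compounds at five concentrations for 48 h. Induced cell death was measured by MTT assay and expressed as % cytotoxicity.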

[7] = Cytotoxicity against mouse skull osteoblasts at 40 uM after 48 hrs by MTT assay relative to control; type: cell-based; details: osteoblast; how it was run: as §2
[8] = Cytotoxicity against mouse skull osteoblasts at 20 uM after 48 hrs by MTT assay relative to control; type: cell-based; details: osteoblast; how it was run: as §2
[9] = Cytotoxicity against mouse skull osteoblasts at 10 uM after 48 hrs by MTT assay relative to control; type: cell-based; details: osteoblast; how it was run: as §2
[10] = Cytotoxicity against mouse skull osteoblasts at 1 uM after 48 hrs by MTT assay relative to control; type: cell-based; details: osteoblast; how it was run: as §2
MCF7 = assay: Cytotoxicity against human MCF7 cells after 48 hrs by MTT assay; type: functional, cell-based; details: for IC50: MCF7, 48 h
How it was run: (§3)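 Antiproliferative screen in human tumour lines; IC50 values derived, with cisplatin as positive control.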

K562 = assay: Cytotoxicity against human K562 cells after 48 hrs by MTT assay; type: functional, cell-based; details: for IC50: K562, 48 h; how it was run: as §3
A549 = assay: Cytotoxicity against human A549 cells after 48 hrs by MTT assay; type: functional, cell-based; details: A549, 48 h; how it was run: as §3
HeLa = assay: Cytotoxicity against human HeLa cells after 48 hrs by MTT assay; type: functional, cell-based; how it was run: as §3
DNA [11] = assay: Binding affinity to calf thymus DNA assessed as hyperchromicity at 10 uM after 10 mins by UV-vis spectrophotometric analysis; type: nucleic-acid assay; details: Bos taurus
How it was run: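 UV–vis absorption titration: 1.0 × 10^-5 M compound in 10 mM phosphate buffer pH 7.4 with 50 mM NaCl and 2% DMSO at 25 °C, with increasing Ct-DNA. Spectral changes were followed, and binding was fitted at the absorption maximum.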

DNA [12] = assay: Binding affinity to calf thymus DNA after 10 mins by Stern-Volmer plot analysis; type: nucleic-acid assay; details: Bos taurus
How it was run: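 Fluorescence titration: 5.0 × 10^-5 M compound in 10 mM phosphate buffer pH 7.4 with 50 mM NaCl and 2% DMSO at 25 °C, Ct-DNA added stepwise. Excitation wavelength set per compound (318–339 nm); excitation and emission slits 10.0 nm; emission read near 455 nm. F/F0 plotted against Ct-DNA concentration and analysed by Stern–Volmer plot.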

Row | SMILES | ΔTm (DNA [1]) [°C] | Tm (DNA [2]) [°C] | Activity (DNA [3]) | Activity (DNA [4]) | Activity (DNA [5]) | Activity [6] [%] | Activity [7] [%] | Activity [8] [%] | Activity [9] [%] | Activity [10] [%] | IC50 (MCF7) [µM] | IC50 (K562) [µM] | IC50 (A549) [µM] | IC50 (HeLa) [µM] | Activity (DNA [11]) [%] | Kb (DNA [12]) | Activity (MCF7) | Activity (K562)
1 | O=c1oc2ccccc2c(-c2ccc(OCCN3CCCCC3)cc2)c1-c1ccc(OCCN2CCCCC2)cc1 | 3 | 70 | Active | Active | Active | 40.3 | 22.3 | 10.6 | 1.6 | -3.2 | 4.29 | 5.44 | 7.28 | 4.36 | 16 | 1.2 ×10⁴ /M |  | 
2 | O=c1oc2cc(OCCN3CCCCC3)ccc2c(-c2ccccc2)c1-c1ccc(OCCN2CCCCC2)cc1 | 1.2 | 68.2 | Active | Active | Active | 33.4 | 18.6 | 4.9 | 3.7 | -6.5 | 6.53 | 4.9 | 5.21 | 5.08 | 6 | 7 ×10³ /M |  | 
3 | CCN(CC)CCOc1ccc(-c2c(-c3ccccc3)c3ccc(OCCN(CC)CC)cc3oc2=O)cc1 | 1.7 | 68.8 | Active | Active | Active | 31.7 | 15.8 | 3.7 | -1.5 | -7.2 | 5.95 | 2.73 | 8.97 | 9.58 | 8 | 6 ×10³ /M |  | 
4 | CN1CCN(CCOc2ccc(-c3c(-c4ccc(OCCN5CCN(C)CC5)cc4)c4ccccc4oc3=O)cc2)CC1 | 4 | 71 | Active | Active | Active |  |  |  |  |  | 78.3 | 53.2 | 55.6 | 60.5 | 17 | 1.4 ×10⁴ /M |  | 
5 | O=c1oc2ccccc2c(-c2ccc(OCCN3CCCC3)cc2)c1-c1ccc(OCCN2CCCC2)cc1 |  |  |  |  |  | 39.5 | 20.4 | 8.4 | -0.5 | 0.1 | 16.6 | 7.54 | 8.79 | 8.25 |  |  |  | 
6 | O=c1oc2cc(OCCN3CCCC3)ccc2c(-c2ccccc2)c1-c1ccc(OCCN2CCCC2)cc1 |  |  |  |  |  | 32.8 | 16.4 | 5.2 | -5.6 | -2.5 | 6.63 | 5.46 | 7.35 | 4.7 |  |  |  | 
7 | O=c1oc2ccccc2c(-c2ccc(O)cc2)c1-c1ccc(O)cc1 |  |  |  |  |  |  |  |  |  |  |  |  |  |  |  |  | inactive | inactive
8 | O=c1oc2ccccc2c(-c2ccc(OCCN3CCOCC3)cc2)c1-c1ccc(OCCN2CCOCC2)cc1 |  |  |  |  |  |  |  |  |  |  | > 100 | > 100 | > 100 | > 100 |  |  |  | 
9 | O=c1oc2cc(OCCN3CCOCC3)ccc2c(-c2ccccc2)c1-c1ccc(OCCN2CCOCC2)cc1 |  |  |  |  |  |  |  |  |  |  | > 100 | > 100 | > 100 | > 100 |  |  |  | 
10 | CN(C)CCOc1ccc(-c2c(-c3ccccc3)c3ccc(OCCN(C)C)cc3oc2=O)cc1 |  |  |  |  |  | 31.5 | 13.8 | 4.3 | -0.2 | -0.6 | 6.99 | 7.19 | 9.13 | 8.49 |  |  |  | 
11 | O=c1oc2cc(O)ccc2c(-c2ccccc2)c1-c1ccc(O)cc1 |  |  |  |  |  |  |  |  |  |  |  |  |  |  |  |  | inactive | inactive
12 | CCN(CC)CCOc1ccc(-c2c(-c3ccc(OCCN(CC)CC)cc3)c3ccccc3oc2=O)cc1 | 4.5 | 71.5 | Active | Active | Active |  |  |  |  |  | 50.1 | 56.2 | 46.3 | 45.2 | 17 | 1 ×10⁴ /M |  | 
13 | CN(C)CCOc1ccc(-c2c(-c3ccc(OCCN(C)C)cc3)c3ccccc3oc2=O)cc1 |  |  |  |  |  |  |  |  |  |  | 71.6 | 99.6 | > 100 | > 100 |  |  |  | 
14 | CN1CCN(CCOc2ccc(-c3c(-c4ccccc4)c4ccc(OCCN5CCN(C)CC5)cc4oc3=O)cc2)CC1 | 2.2 | 69.2 | Active | Active | Active | 31.6 | 14.6 | 3.2 | 0.6 | -2.4 | 3.47 | 3.23 | 4.7 | 3.68 | 8 | 5.2 ×10³ /M |  | 
